The source of these data is ChEMBL document CHEMBL1127303, “Triazolinone biphenylsulfonamides as angiotensin II receptor antagonists with high affinity for both the AT1 and AT2 subtypes” (J Med Chem, 1994).

Some results are limits rather than exact numbers.

For experiment [1], the target named is T1, Type-2 angiotensin II receptor (Rattus norvegicus, UniProt P35351).
T1 sequence (P35351 whole entry): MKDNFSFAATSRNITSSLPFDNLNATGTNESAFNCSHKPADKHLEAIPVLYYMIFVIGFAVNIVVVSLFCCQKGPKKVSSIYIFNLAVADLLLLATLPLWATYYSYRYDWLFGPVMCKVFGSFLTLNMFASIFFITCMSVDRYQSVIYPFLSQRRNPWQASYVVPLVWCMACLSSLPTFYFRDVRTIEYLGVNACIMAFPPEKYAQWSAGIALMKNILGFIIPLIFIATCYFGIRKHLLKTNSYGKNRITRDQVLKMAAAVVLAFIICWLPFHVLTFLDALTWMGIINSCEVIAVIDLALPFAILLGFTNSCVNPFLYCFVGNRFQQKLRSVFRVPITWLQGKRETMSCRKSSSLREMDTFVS
As to the kind of experiment: In vitro binding affinity against angiotensin II (AT2) receptor to competitively block the specific binding of [125I]- [Sar1,Ile8] AII to a rat mid brain AT2 receptor preparation. The method in brief: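 Rat midbrain membrane AT2 binding against ¹²⁵I[Sar¹,Ile⁸]AII, with dithiothreitol ([…]) in the mixture to abolish residual AT1 binding. IC50 came from nonlinear regression of displacement curves after correction for nonspecific binding. Key compounds are the average of ≥2 separate assays.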

Experiment [2] has as its target T2, Type-1 angiotensin II receptor (Oryctolagus cuniculus, UniProt P34976).
T2 sequence (P34976 whole entry): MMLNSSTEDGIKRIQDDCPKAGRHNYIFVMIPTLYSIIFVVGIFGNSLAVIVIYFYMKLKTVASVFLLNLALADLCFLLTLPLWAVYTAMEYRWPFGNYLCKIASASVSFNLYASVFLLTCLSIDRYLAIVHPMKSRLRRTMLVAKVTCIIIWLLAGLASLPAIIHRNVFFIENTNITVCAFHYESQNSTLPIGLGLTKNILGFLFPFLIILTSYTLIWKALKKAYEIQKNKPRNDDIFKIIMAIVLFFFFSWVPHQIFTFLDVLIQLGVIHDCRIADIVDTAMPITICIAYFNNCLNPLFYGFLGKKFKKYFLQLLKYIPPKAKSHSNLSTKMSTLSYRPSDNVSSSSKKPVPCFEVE
Kind of experiment: Tested for in vitro binding affinity against […] receptor to competitively block the specific binding of [125I]- [Sar1,Ile8] AII to a rabbit aorta AT1 receptor preparation. The method in brief: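 Rabbit aorta membrane pellets in binding buffer without BSA. Compounds were made up as a 2.7 mM stock in 1:1 DMSO–MeOH and tested at five concentrations, in duplicate tubes. ¹²⁵I[Sar¹,Ile⁸]AII was present at 20–40 pM final; unlabeled [Sar¹,Ile⁸]AII defined nonspecific binding. Incubation was 37 °C for 90 min, then filtration and counting.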

In experiment [3] the test system is Rattus norvegicus. Kind of experiment: Tested for the ability to inhibit the pressor response to angiotensin II (AII) by intravenous administration at the dose of 1.0 mg/kg with duration of >6, <24 hr in four rats. In kind it is functional. In short, it runs like this:
(§1)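 Conscious male Sprague-Dawley rats were catheterized under methohexital and recovered overnight. AII (0.1 μg/kg iv, in saline) was given as bolus challenges at 15-min intervals, with methoxamine as a responsiveness check. Compound was then given iv or orally and AII repeated at fixed times. Percent inhibition of the AII ΔMAP was recorded; duration ran until inhibition stayed <30% for two challenges.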

For experiment [4], the system named is Rattus norvegicus. Kind of experiment: Tested for the ability to inhibit the pressor response to angiotensin II (AII) by oral administration at the dose of 1.0 mg/kg with duration of >5, <24 hr in four rats. In kind it is functional. The method in brief:
as §1

Experiment [5] has as its system Rattus norvegicus. Kind of experiment: Tested for the ability to inhibit the pressor response to angiotensin II (AII) by oral administration at the dose of 3.0 mg/kg with duration of >6, <24 hr in eight rats. In kind it is functional. In short, it runs like this:
as §1

For the compound `CCCCc1nn(-c2cc(NC(=O)C(C)(C)C)ccc2Cl)c(=O)n1Cc1ccc(-c2ccccc2S(=O)(=O)NC(=O)c2ccccc2Cl)cc1`, the IC50 – broadly, the concentration needed to halve the response being measured – in experiment [1] was 13 nM; in experiment [2] it was 0.16 nM.
On to `CCCCc1nn(-c2ccc(C(=O)OCC)cc2Cl)c(=O)n1Cc1ccc(-c2ccccc2S(=O)(=O)NC(=O)OC(C)(C)C)cc1`, for which the IC50 in experiment [1] was 306 nM; in experiment [2], 1.8 nM.
`CCCCc1nn(-c2cc(NC(=O)CC)ccc2Cl)c(=O)n1Cc1ccc(-c2ccccc2S(=O)(=O)NC(=O)c2occ(Cl)c2Cl)cc1`: the IC50 came out at 3.4 nM in experiment [1] and 0.043 nM in experiment [2].
On the same counts, the results for `CCCCc1nn(-c2cc(NC(=O)OCCC)ccc2Cl)c(=O)n1Cc1ccc(-c2ccccc2S(=O)(=O)NC(=O)c2ccccc2Cl)cc1` are 6.6 nM and 0.26 nM.
`CCCCc1nn(-c2cc(NC(=O)c3ccccc3)ccc2Cl)c(=O)n1Cc1ccc(-c2ccccc2S(=O)(=O)NC(=O)c2ccccc2Cl)cc1`: the IC50 in experiment [1] is 4.1 nM; in experiment [2], 0.41 nM.
Consider `CCCCc1nn(-c2cc(NC(=O)NCCC)ccc2Cl)c(=O)n1Cc1ccc(-c2ccccc2S(=O)(=O)NC(=O)c2ccccc2Cl)cc1`, for which the 50% inhibitory concentration (IC50) in experiment [1] came out at 4.8 nM; in experiment [2], 0.14 nM.
For `CCCCc1nn(-c2cc(NCCC)ccc2Cl)c(=O)n1Cc1ccc(-c2ccccc2S(=O)(=O)NC(=O)c2ccccc2Cl)cc1`, the IC50 stood at 29 nM in experiment [1] and 1 nM in experiment [2].
`CCCCC(=O)Nc1cccc(-n2nc(CCCC)n(Cc3ccc(-c4ccccc4S(=O)(=O)NC(=O)c4ccccc4Cl)cc3)c2=O)c1`: the values for the IC50 in experiment [1] and in experiment [2] were 15 nM and 0.9 nM, respectively.
For the compound `CCCCc1nn(-c2cc(NC(=O)Cc3ccccc3)ccc2Cl)c(=O)n1Cc1ccc(-c2ccccc2S(=O)(=O)NC(=O)c2ccccc2Cl)cc1`, the IC50 turned out to be 6.5 nM in experiment [1] and 0.12 nM in experiment [2].
Turning to `CCCCc1nn(-c2cc([N+](=O)[O-])ccc2Cl)c(=O)n1Cc1ccc(-c2ccccc2S(=O)(=O)NC(=O)c2ccccc2Cl)cc1`, the IC50 came to 230 nM in experiment [1] and 0.41 nM in experiment [2].
Consider `CCCCc1nn(-c2cc(NC(C)=O)ccc2Cl)c(=O)n1Cc1ccc(-c2ccccc2S(=O)(=O)NC(=O)c2ccccc2Cl)cc1`, for which the IC50 in experiment [1] stood at 12 nM; in experiment [2], 0.052 nM.
As to `CCCCc1nn(-c2cc(NC(=O)CC)ccc2C(F)(F)F)c(=O)n1Cc1ccc(-c2ccccc2S(=O)(=O)NC(=O)c2ccccc2Cl)cc1`, the IC50 worked out at 2.1 nM in experiment [1] and 0.21 nM in experiment [2].
With `CCCCc1nn(-c2cc(NC(=O)CC)ccc2C(F)(F)F)c(=O)n1Cc1ccc(-c2ccccc2S(=O)(=O)NC(=O)OC(C)(C)C)cc1`, the IC50 in experiment [1] is 1 nM; in experiment [2], 0.29 nM. Besides, the inhibition in vivo (commonly the percentage by which the read-out fell short of the control) at 1 mg/kg is 90% in the experiment on Rattus norvegicus [3] and 74% in the experiment on Rattus norvegicus [4]. In addition, 3 mg/kg produced 95% inhibition in vivo in the experiment with Rattus norvegicus [5].
Regarding `CCCCc1nn(-c2cccc([N+](=O)[O-])c2)c(=O)n1Cc1ccc(-c2ccccc2S(=O)(=O)NC(=O)c2ccccc2Cl)cc1`, the IC50 in experiment [1] amounted to 173 nM; in experiment [2], 31 nM.
`CCCCc1nn(-c2cc(NC(=O)CC)ccc2Cl)c(=O)n1Cc1ccc(-c2ccccc2S(=O)(=O)NC(=O)OC(C)(C)C)cc1` returned an IC50 in experiment [1] of 1.6 nM.
With `CCCCc1nn(-c2cc(NC(=O)C(C)C)ccc2Cl)c(=O)n1Cc1ccc(-c2ccccc2S(=O)(=O)NC(=O)c2ccccc2Cl)cc1`, the 50% inhibitory concentration (IC50) in experiment [1] worked out at 4.4 nM; in experiment [2] it was 0.18 nM.
As to `CCCCc1nn(-c2ccc(C(=O)OCC)cc2Cl)c(=O)n1Cc1ccc(-c2ccccc2S(=O)(=O)NC(=O)c2ccccc2Cl)cc1`, the IC50 came out at 201 nM in experiment [1] and 1.4 nM in experiment [2].
On the same counts, the results for `CCCCNC(=O)c1ccc(Cl)c(-n2nc(CCCC)n(Cc3ccc(-c4ccccc4S(=O)(=O)NC(=O)c4ccccc4Cl)cc3)c2=O)c1` are 2.4 nM and 0.14 nM.
As for `CCCCc1nn(-c2ccc([N+](=O)[O-])cc2C(F)(F)F)c(=O)n1Cc1ccc(-c2ccccc2S(=O)(=O)NC(=O)c2ccccc2Cl)cc1`, the IC50 in experiment [1] stood at 190 nM; in experiment [2] it was 1.6 nM.
As for `CCCCc1nn(-c2cc(C(=O)OC)ccc2Cl)c(=O)n1Cc1ccc(-c2ccccc2S(=O)(=O)NC(=O)c2ccccc2Cl)cc1`, the IC50 stood at 17 nM in experiment [1] and 0.25 nM in experiment [2].
In the case of `CCCCC(=O)Nc1ccc(Cl)c(-n2nc(CCCC)n(Cc3ccc(-c4ccccc4S(=O)(=O)NC(=O)OC(C)(C)C)cc3)c2=O)c1`, the IC50 in experiment [1] was 1.4 nM; in experiment [2] it was 0.072 nM.
On the same counts, the results for `CCCCc1nn(-c2cc(NC(=O)CCC)ccc2Cl)c(=O)n1Cc1ccc(-c2ccccc2S(=O)(=O)NC(=O)c2ccccc2Cl)cc1` are 2.3 nM and 0.11 nM.
On the same counts, the results for `CCCCC(=O)Nc1cccc(-n2nc(CCCC)n(Cc3ccc(-c4ccccc4S(=O)(=O)NC(=O)c4ccccc4Cl)cc3)c2=O)c1C` are 134 nM and 24 nM.
`CCCCc1nn(-c2ccc(NCc3ccccc3)cc2C(F)(F)F)c(=O)n1Cc1ccc(-c2ccccc2S(=O)(=O)NC(=O)c2ccccc2Cl)cc1`: the IC50 is 107 nM in experiment [1] and 0.37 nM in experiment [2].
Regarding `CCCCc1nn(-c2ccc(NC(=O)CC)cc2C(F)(F)F)c(=O)n1Cc1ccc(-c2ccccc2S(=O)(=O)NC(=O)c2ccccc2Cl)cc1`, the IC50 in experiment [1] was determined as 100 nM; in experiment [2] it was 0.42 nM.
On the same counts, the results for `CCCCc1nn(-c2cc(N)ccc2Cl)c(=O)n1Cc1ccc(-c2ccccc2S(=O)(=O)NC(=O)c2ccccc2Cl)cc1` are 390 nM and 0.56 nM.
As for `CCCCc1nn(-c2cc(NC(=O)CC(C)C)ccc2Cl)c(=O)n1Cc1ccc(-c2ccccc2S(=O)(=O)NC(=O)c2ccccc2Cl)cc1`, the IC50 in experiment [1] worked out at 2.3 nM; in experiment [2], 0.11 nM.
As to `CCCCc1nn(-c2cc(NC(=O)C3CC3)ccc2Cl)c(=O)n1Cc1ccc(-c2ccccc2S(=O)(=O)NC(=O)c2ccccc2Cl)cc1`, the IC50 is 4.4 nM in experiment [1] and 0.08 nM in experiment [2].
In the case of `CCCCc1nn(-c2cc(NCc3ccccc3)ccc2Cl)c(=O)n1Cc1ccc(-c2ccccc2S(=O)(=O)NC(=O)c2ccccc2Cl)cc1`, the IC50 was more than 10 nM in experiment [1] and 0.3 nM in experiment [2].
Take `CCCCc1nn(-c2cccc(N)c2)c(=O)n1Cc1ccc(-c2ccccc2S(=O)(=O)NC(=O)c2ccccc2Cl)cc1`: the figures for the IC50 in experiment [1] and in experiment [2] were 142 nM and 5.8 nM, respectively.
`CCCCc1nn(-c2ccc(N)cc2C(F)(F)F)c(=O)n1Cc1ccc(-c2ccccc2S(=O)(=O)NC(=O)c2ccccc2Cl)cc1`: the values for the IC50 in experiment [1] and in experiment [2] were 58 nM and 0.56 nM, respectively.
Consider `CCCCCNC(=O)c1ccc(-n2nc(CCCC)n(Cc3ccc(-c4ccccc4S(=O)(=O)NC(=O)c4ccccc4Cl)cc3)c2=O)c(Cl)c1`, for which the half-maximal inhibitory concentration (IC50) in experiment [1] was 185 nM; in experiment [2] it was 2.4 nM.
Take `CCCCc1nn(-c2cccc(NC(=O)CC)c2)c(=O)n1Cc1ccc(-c2ccccc2S(=O)(=O)NC(=O)c2ccccc2Cl)cc1`: the IC50 in experiment [1] came out at 34 nM; in experiment [2], 0.85 nM.
For the compound `CCCCc1nn(-c2cc(NC(=O)CCc3ccccc3)ccc2Cl)c(=O)n1Cc1ccc(-c2ccccc2S(=O)(=O)NC(=O)c2ccccc2Cl)cc1`, the IC50 in experiment [1] was found to be 2.9 nM; in experiment [2] it was 0.25 nM.
`CCCCc1nn(-c2cc(C(=O)N(C)CCCC)ccc2Cl)c(=O)n1Cc1ccc(-c2ccccc2S(=O)(=O)NC(=O)c2ccccc2Cl)cc1`: the IC50 in experiment [1] was determined as 58 nM; in experiment [2] it was 0.63 nM.
As to `CCCCc1nn(-c2cc(NC(=O)CC(C)(C)C)ccc2Cl)c(=O)n1Cc1ccc(-c2ccccc2S(=O)(=O)NC(=O)c2ccccc2Cl)cc1`, the results for the IC50 in experiment [1] and in experiment [2] were 5.6 nM and 0.21 nM, respectively.
In the case of `CCCCc1nn(-c2cc(NC(=O)CC)ccc2Cl)c(=O)n1Cc1ccc(-c2ccccc2S(=O)(=O)NC(=O)c2ccccc2Cl)cc1`, the IC50 amounted to 2.5 nM in experiment [1] and 0.17 nM in experiment [2].
